From ChEMBL document CHEMBL4425127 (J Med Chem, 2016)
Calls of active or inactive are those of the source. The rule behind the calls is not given here.

System: Neuraminidase (Influenza A virus (strain A/Udorn/307/1972 H3N2)), P0DOF9 [E119V,I222L]
Assay: Binding affinity to zanamivir/oseltamivir resistant recombinant Influenza A virus (A/Moscow/10/99(H3N2)) Neuraminidase N2 E119V/I222L double mutant expressed in baculovirus infected insect cells at 100 to 1000 nM measured up to 160 sec by surface plasmon resonance analysis
In short: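 NA covalently immobilised on CM5 chip by amine coupling. Analyte passed over at several concentrations in running buffer. BSA served as negative control protein. Constants from a steady-state affinity model; triplicate experiments.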

COCCOCCOCCOCCOCCOCCOCCOCCOCCOCc1cn(CC(Cn2cc(COCCOCCOCCOCCOCCOCCOCCOCCOCCOC)nn2)(Cn2cc(COCCOCCOCCOCCOCCOCCOCCOCCOCCOC)nn2)Cn2cc(COCCOCCOCCOCCOCCOCCOCCOCCOCCOC)nn2)nn1
Activity: inactive
